VIM-2 inh – blocks Pseudomonas aeruginosa VIM-2 metallo-beta-lactamase; purified VIM-2, nitrocefin hydrolysis, epi-absorbance fluorescence; inhibition, % at 5.6 µM; hit rate 0.89% among 290,000;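 active = inhibition above the mean of all tested compounds plus 3 SD, cutoff set per screening run, cut at about 7.5% in these data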;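 also: red hydrolysis product quenches plate fluorescence so inhibitors raise well fluorescence; 0% = enzyme with DMSO and 100% = DMSO without enzyme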
PHOSPHO1 block – PHOSPHO1 (human) inhibition; AID 1565; inhibition, % at 13.3 µM; hit rate 1.1% among 290,000; recombinant PHOSPHO1, absorbance phosphatase assay; Q8TCT1; in the data active = inhibition above about 60%
IMP-1 inhibitor – blocks Pseudomonas aeruginosa IMP-1 metallo-beta-lactamase | AID 1556 | purified IMP-1, nitrocefin hydrolysis, epi-absorbance fluorescence | hit rate 0.45% among 290,000 | inhibition, % at 5.6 µM;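 active = inhibition above the mean plus 3 SD of all compounds in the same screening run, cut at about 4.5% in these data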;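 also: 0% = IMP-1 with DMSO and 100% = DMSO wells lacking enzyme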
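Assay system: purified IMP-1; Quantity: IMP-1 0.2 nM before substrate addition; Medium: HEPES buffer pH 7.1 with ZnSO4 and Brij 35; Incubation: 15 min enzyme–compound preincubation, then 25 min nitrocefin reaction, 25 °C; Signal: fluorescence quenching readout, ex 480/em 530 nm; Controls: DMSO with and without IMP-1; Repeats: singlicate testing.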
ASAP1 inh – inhibitors of human ASAP1 ArfGAP activity; ASAP1-stimulated ARF1 GTP hydrolysis, GDP FP detection; AID 624377; hit rate 0.19% among 360,000; inhibition, % at 16.5 µM; Q9ULH1; in the data active = inhibition above about 25%;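 also: 0% = vehicle with enzyme and substrate and 100% = no enzyme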
Target sequence (Q9ULH1 325-724 limits assumed): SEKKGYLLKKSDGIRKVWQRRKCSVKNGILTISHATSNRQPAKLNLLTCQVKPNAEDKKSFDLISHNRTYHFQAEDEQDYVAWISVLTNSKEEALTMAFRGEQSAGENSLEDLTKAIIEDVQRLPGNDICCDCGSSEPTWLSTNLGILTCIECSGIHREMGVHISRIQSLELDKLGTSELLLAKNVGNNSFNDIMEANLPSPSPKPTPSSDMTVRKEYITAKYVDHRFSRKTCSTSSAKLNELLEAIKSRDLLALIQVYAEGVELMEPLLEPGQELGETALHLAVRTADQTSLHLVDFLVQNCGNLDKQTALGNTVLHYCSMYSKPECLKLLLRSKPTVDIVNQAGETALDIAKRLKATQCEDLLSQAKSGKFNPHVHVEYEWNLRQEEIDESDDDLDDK
ARFGAP1 inh – inhibitors of rat ARFGAP1; Q62848; Arfgap1-stimulated ARF1 GTP hydrolysis, GDP FP detection; inhibition, % at 16.5 µM; hit rate 0.26% among 360,000; AID 651572;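 active = inhibition above a per-plate limit, mean inhibition of low control wells plus 3 SD, cut at about 25% in these data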;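 also: 0% = DMSO wells with enzyme and 100% = wells lacking Arfgap1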
Target sequence (Q62848 1-136 limits assumed): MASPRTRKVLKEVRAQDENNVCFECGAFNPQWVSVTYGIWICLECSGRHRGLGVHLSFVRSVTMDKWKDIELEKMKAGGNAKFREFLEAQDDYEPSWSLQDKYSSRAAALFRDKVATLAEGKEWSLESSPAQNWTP
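Replicates: Single well per compound | Assay system: Truncated rat Arfgap1 GAP domain | Control set: No-Arfgap1 wells (100%) versus DMSO full-reaction wells (0%) | Times: Enzyme reaction 120 min at 25 °C after 20 min preincubation | Reagent: Human ARF1(Δ1-17)-GTP substrate | Measured by: Tracer-displacement fluorescence polarization with EDTA stop, 620/688 nm | Measure: Percent inhibition of Arfgap1-stimulated GTP hydrolysis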
Calb FLC – affects C. albicans growth with fluconazole | hit rate 0.57% among 300,000 | C. albicans CaCi-2 + fluconazole, Alamar Blue growth, 48 h | AID 1979 | growth inhibition, % (no concentration beside the values);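 active = growth inhibition above about 58% in most replicates, limit read from the data, passing the limit was not always enough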;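 also: all wells also contain fluconazole at 8 µg/ml as a sub-toxic cotreatment; 0% = median of DMSO wells and 100% = median of geldanamycin control wells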
The depositor's hits bear a star. Compounds with a hit are over-represented: about 2.6% of the library has one in this group of screens.

`O=C(O)C1CCN(C(=O)Cc2ccccc2)CC1` gave VIM-2 inh -4.1, PHOSPHO1 block 41.1, IMP-1 inhibitor -2.7, ASAP1 inh -11.1, ARFGAP1 inh 3.0 and Calb FLC -6.2.
Cc1cc(Cl)ccc1NC(=O)CSc1nnc(-c2ccncc2)n1Cc1ccco1 was read as VIM-2 inh -1.3, PHOSPHO1 block 12.7, IMP-1 inhibitor -3.3, ASAP1 inh -3.4, ARFGAP1 inh -4.4 and Calb FLC 12.0.
CC(C)OCCCNC(=S)Nc1ccc(S(N)(=O)=O)cc1 was read as VIM-2 inh 0.5, PHOSPHO1 block 85.6*, IMP-1 inhibitor -0.1, ASAP1 inh -5.1, ARFGAP1 inh -15.3 and Calb FLC 10.6.
Screening COc1cc(/C=N/NC(=O)c2cc(-c3ccccc3)nc3ccccc23)ccc1O returned VIM-2 inh -3.3, PHOSPHO1 block 19.5, IMP-1 inhibitor -4.7, ASAP1 inh 12.5, ARFGAP1 inh 11.8 and Calb FLC -1.6.
For CN1C(=O)c2cccc(NCCCN3C(=O)c4ccccc4C3=O)c2C1=O the results were VIM-2 inh -2.8, PHOSPHO1 block 5.7, IMP-1 inhibitor 0.3, ASAP1 inh -7.1, ARFGAP1 inh 7.7 and Calb FLC -5.3.
COc1cccc(Nc2cc(C)nc3nc(C)nn23)c1 was read as VIM-2 inh 10.8*, PHOSPHO1 block -5.3, IMP-1 inhibitor -0.6, ASAP1 inh -15.1, ARFGAP1 inh -2.2 and Calb FLC 6.6.
`CN1CCN(C(=O)c2ccccc2NC(=O)c2sc3ccccc3c2Cl)CC1` gave VIM-2 inh -0.4, IMP-1 inhibitor -2.1, ASAP1 inh 0.8, ARFGAP1 inh 1.4 and Calb FLC 10.0.
Screening CN(C)CCCN1C(=O)c2cccc3cccc(c23)C1=O returned VIM-2 inh 7.8*, PHOSPHO1 block 34.8, IMP-1 inhibitor -4.1, ASAP1 inh -0.4, ARFGAP1 inh 7.3 and Calb FLC 8.3.
For COc1ccc(-c2nc(CS(=O)(=O)CC(=O)NCCc3ccc(C)cc3)c(C)o2)cc1 the results were VIM-2 inh -1.4, PHOSPHO1 block 11.6, IMP-1 inhibitor 6.2*, ASAP1 inh -17.2, ARFGAP1 inh 2.4 and Calb FLC -0.1.
Screening Cc1cc2ncn(/N=C/c3cccnc3)c2cc1C returned VIM-2 inh -2.5, PHOSPHO1 block 19.3, IMP-1 inhibitor -3.8, ASAP1 inh 8.1, ARFGAP1 inh -3.2 and Calb FLC -9.6.
For CCCNC(=O)C1(C)CCN(Cc2cc(-c3ccccc3)on2)C1 (stereo unspecified) the results were ASAP1 inh -4.3 and ARFGAP1 inh -5.9.
For COc1ccc(C(=O)NCC2CCN(C(=O)C(=O)c3cc4ccccc4o3)CC2)c(OC)c1 the results were ASAP1 inh -6.1 and ARFGAP1 inh 11.4.
Screening CCOCC(=O)Nc1cc(S(=O)(=O)N2CCOCC2)ccc1N1CCCCC1 returned VIM-2 inh -1.4, PHOSPHO1 block 74.9*, IMP-1 inhibitor -2.6, ASAP1 inh -1.0, ARFGAP1 inh 2.0 and Calb FLC 13.8.
`O=C(COc1ccc(Br)cc1Br)NC(=S)N1CCCc2ccccc21` gave VIM-2 inh -5.3, PHOSPHO1 block 82.7*, IMP-1 inhibitor -3.1 and Calb FLC -6.9.
COc1cccc(C(C)(O)c2nc(-c3cccc(C#N)c3)cs2)c1 (stereo unspecified) was read as ASAP1 inh 6.9 and ARFGAP1 inh 2.1.
Screening Cc1ccc(/C=C/C(=O)c2ccccc(=O)c2O)cc1C returned VIM-2 inh 1.1, PHOSPHO1 block -0.3, IMP-1 inhibitor 1.9, ASAP1 inh -4.8, ARFGAP1 inh -11.7 and Calb FLC 99.3*.
CCCCC1OC(CCc2ccccc2)CC2=C1C(=O)OC(C)(C)O2 (stereo unspecified) was read as ASAP1 inh -6.6 and ARFGAP1 inh 3.9.
CSc1nc(Cl)c(Cc2ccc(OC(C)C)cc2)c(N2CCOCC2)n1 was read as VIM-2 inh -1.2, PHOSPHO1 block 6.0, IMP-1 inhibitor -1.6, ASAP1 inh -15.2, ARFGAP1 inh 2.3 and Calb FLC 2.6.
For Cc1cc(Br)ccc1OCC(=O)NNC(=O)C(=O)Nc1ccccc1 the results were VIM-2 inh -6.1, PHOSPHO1 block 32.8, IMP-1 inhibitor -1.5, ASAP1 inh -9.9, ARFGAP1 inh -9.8 and Calb FLC 88.6*.
For COCCCn1c(=N)c(C(N)=S)cc2c(=O)n3cccc(C)c3nc21 the results were ASAP1 inh -1.4, ARFGAP1 inh -2.9 and Calb FLC 7.6.
Screening O=C(Nc1ccc(O)cc1)c1ccc(NC(=O)C2CCCO2)cc1 (stereo unspecified) returned VIM-2 inh -2.0, PHOSPHO1 block 65.8*, IMP-1 inhibitor -4.3, ASAP1 inh 13.2, ARFGAP1 inh 2.5 and Calb FLC 24.6.
`COC(=O)C(C)(C)ONC(=O)Nc1ccc([N+](=O)[O-])cc1` gave VIM-2 inh -0.6, PHOSPHO1 block 61.2*, IMP-1 inhibitor 1.7, ASAP1 inh -6.6, ARFGAP1 inh -11.6 and Calb FLC -2.2.
O=C(CSc1nnc(CNC(=O)C23CC4CC(CC(C4)C2)C3)n1-c1ccccc1)Nc1ccc(F)cc1 was read as VIM-2 inh -3.6, PHOSPHO1 block -11.7, IMP-1 inhibitor -4.0, ASAP1 inh 6.9, ARFGAP1 inh 13.1 and Calb FLC -14.5.
Screening O=C(Oc1c(CN2CCOCC2)cc(Cl)c2cccnc12)c1ccccc1F returned VIM-2 inh 0.0, PHOSPHO1 block -74.0, IMP-1 inhibitor -2.9, ASAP1 inh -6.7, ARFGAP1 inh 7.9 and Calb FLC 102.0*.
O=C(/C=C/c1cccc2ccccc12)c1ccncc1 was read as VIM-2 inh 0.7, PHOSPHO1 block 1.1, IMP-1 inhibitor -1.9, ASAP1 inh -11.1, ARFGAP1 inh -7.2 and Calb FLC -10.5.
For COc1cc(C(=O)NNC(=S)NC(=O)/C=C/c2ccccc2)cc(OC)c1OC the results were VIM-2 inh -6.1, PHOSPHO1 block 87.3*, IMP-1 inhibitor -2.9, ASAP1 inh -13.0, ARFGAP1 inh 4.3 and Calb FLC 14.9.
Screening COc1cccc(CNC(=O)[C@H]2CCCN2C(=O)[C@H]2CCCN2C(=O)N2CCOCC2)c1 returned ASAP1 inh -8.3 and ARFGAP1 inh 0.6.
COc1ccc(/C=C2\SC(=S)N(CCC(=O)NCCCn3ccnc3)C2=O)cc1 was read as VIM-2 inh 1.7, PHOSPHO1 block 49.6, IMP-1 inhibitor 3.6, ASAP1 inh 2.3, ARFGAP1 inh 16.7 and Calb FLC -1.0.
For COc1ccc(CN2C[C@H](COCc3ccccc3)Oc3cccc(N4CCCC4)c3S2(=O)=O)cc1 the results were ASAP1 inh -5.1 and ARFGAP1 inh 10.7.

Screening data: PubChem BioAssay, several laboratories
